Assay [1] can be described thus: Cytotoxicity against human SKOV3 cells co-cultured with human mesothelial cells at 10 uM after 4 hrs by firefly luciferase assay relative to control. The assay is classed as functional, SK-OV-3. In a few lines:
(§1)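 Co-culture of luciferase-transduced cancer cells (puromycin/G418-selected retroviral pLuc) with confluent human mesothelial monolayers. Suspended cancer cells plus 10 µM compound (final) or DMSO were overlaid for 4 h. Non-adherent cells were washed off and surviving adherent cells quantified by firefly luciferase luminescence. Efficacy = treated/DMSO luminescence ratio; mean±SEM, n=3.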

The subject of assay [2] is A2780. Nature of the assay: Cytotoxicity against human A2780 cells co-cultured with human mesothelial cells at 10 uM after 4 hrs by firefly luciferase assay relative to control. It counts as functional. The method, boiled down: as §1
Assay [3] is described as follows: Cytotoxicity against human BxPC3 cells co-cultured with human mesothelial cells at 10 uM after 4 hrs by firefly luciferase assay relative to control. It counts as functional, BXPC-3. The method, boiled down: as §1
Assay [4] is described as follows: Cytotoxicity against human SU86 cells co-cultured with human mesothelial cells at 10 uM after 4 hrs by firefly luciferase assay relative to control. The assay is classed as functional. The method, boiled down:
as §1

Assay [5] can be described thus: Cytotoxicity against human SU86 cells co-cultured with human mesothelial cells after 4 hrs by firefly luciferase assay relative to control. The assay is classed as functional, cell-based. The method, boiled down: (§2)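 Luciferase-expressing cancer cells in suspension were treated with a series of compound concentrations or DMSO, overlaid on confluent human mesothelial monolayers for 4 h, and washed to remove non-adherent cells. Surviving adherent cells were read by luciferase luminescence relative to vehicle, and EC50 was derived from the concentration series.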

The nature of assay [6]: Cytotoxicity against human SKOV3 cells co-cultured with human mesothelial cells after 4 hrs by firefly luciferase assay relative to control. The assay is classed as functional, cell-based. The following applies: SK-OV-3, 4 h. The method, boiled down:
as §2

A short description of assay [7]: Cytotoxicity against human BxPC3 cells co-cultured with human mesothelial cells after 4 hrs by firefly luciferase assay relative to control. Particulars: BXPC-3, 4 h. The assay is classed as functional, cell-based. In a few lines:
as §2

For assay [8], the system named is A2780. Kind of assay: Cytotoxicity against human A2780 cells co-cultured with human mesothelial cells after 4 hrs by firefly luciferase assay relative to control. It counts as functional, cell-based. Particulars: A2780, 4 h. The method, boiled down: as §2

We go through 37 compounds from ChEMBL document CHEMBL3407346, “Design, synthesis, and biological evaluation of sulfonyl acrylonitriles as novel inhibitors of cancer metastasis and spread” (J Med Chem, 2015).

Take `CC(C)(C(=O)Nc1ccccc1)c1ccc(S(=O)(=O)/C=C/C#N)cc1`: the Ratio in assay [1] stood at 0.55; in assay [2], 0.17; in assay [3] it was 0.22; in assay [4], 0.52.
In the same order, the values of `CC(C)(C)c1cc(S(=O)(=O)/C=C/C#N)ccc1OCC(=O)O` are 0.92, 1.05, 0.81 and 0.97.
`N#C/C=C/S(=O)(=O)c1ccc(C2(C(=O)NCc3ccc(Cl)cc3)CCOCC2)cc1`: the Ratio in assay [1] is 0.71; in assay [2] it was 0.46; in assay [3] it was 0.3; in assay [4], 0.66.
The corresponding values for `CC(C)(C)c1cc(S(=O)(=O)/C=C/C#N)ccc1OCC(=O)NCc1ccc(F)cc1` are 0.23, 0.02, 0.1 and 0.28.
The corresponding values for `C[C@@H](NC(=O)C(C)(C)c1ccc(S(=O)(=O)/C=C/C#N)cc1)c1ccccc1` are 0.64, 0.1, 0.21 and 0.21.
In the same order, the values of `CC(C)(C(=O)NC1CCCCC1)c1ccc(S(=O)(=O)/C=C/C#N)cn1` are 0.58, 0.16, 0.16 and 0.61.
In the case of `COc1ccccc1CNC(=O)C(C)(C)c1ccc(S(=O)(=O)/C=C/C#N)cc1`, the Ratio in assay [1] came to 0.27; in assay [2], 0.01; in assay [3] it was 0.07; in assay [4], 0.21.
Usually EC50 stands for the concentration needed to bring the measured effect to its halfway point. A high value points to a less potent agent. As to `Cc1ccc(O)c(NC(=O)COc2ccc(S(=O)(=O)/C=C/C#N)cc2C(C)(C)C)c1`, the Ratio in assay [1] stood at 0.24; in assay [2], 0.05; in assay [3] it was 0.1; in assay [4] it was 0.38. Besides, the EC50 stood at 8 µM in assay [5], 6.6 µM in assay [6], 3.8 µM in assay [7] and 2.4 µM in assay [8].
In the case of `CCNc1nnc(C(C)(C)c2ccc(S(=O)(=O)/C=C/C#N)cc2)o1`, the Ratio in assay [1] stood at 1.12; in assay [2], 0.86; in assay [3], 1.02; in assay [4], 0.96.
The corresponding values for `CC(C)(C(=O)NCC#Cc1ccccc1)c1ccc(S(=O)(=O)/C=C/C#N)cc1` are 0.4, 0.07, 0.14 and 0.5.
Consider `CC(C)(C(=O)NCC(F)F)c1ccc(S(=O)(=O)/C=C/C#N)cc1`, for which the Ratio in assay [1] stood at 1.13; in assay [2], 0.86; in assay [3], 0.82; in assay [4], 0.81.
In the same order, the values of `Cc1cnc(C(C)(C)c2ccc(S(=O)(=O)/C=C/C#N)cc2)o1` are 0.26, 0.03, 0.09 and 0.37.
On to `COc1cccc(NC(=O)COc2ccc(S(=O)(=O)/C=C/C#N)cc2C(C)(C)C)c1`, for which the Ratio is reported as 0.29 in assay [1], 0.03 in assay [2], 0.17 in assay [3] and 0.37 in assay [4].
As for `CC(C)(c1ccc(S(=O)(=O)/C=C/C#N)cc1)c1nnc(Nc2ccccc2)o1`, the Ratio stood at 0.65 in assay [1], 0.22 in assay [2], 0.39 in assay [3] and 0.62 in assay [4].
In the same order, the values of `CC(C)(C)c1ccc2cc(S(=O)(=O)/C=C/C#N)ccc2n1` are 0.35, 0.04, 0.22 and 0.45.
For the compound `Cc1ccc2oc(COc3ccc(S(=O)(=O)/C=C/C#N)cc3C(C)(C)C)nc2c1`, the Ratio in assay [1] stood at 0.36; in assay [2], 0.09; in assay [3], 0.24; in assay [4] it was 0.56.
Consider `C[C@H](NC(=O)C(C)(C)c1ccc(S(=O)(=O)/C=C/C#N)cc1)c1ccccc1`, for which the Ratio in assay [1] is on record as 0.67; in assay [2], 0.13; in assay [3], 0.27; in assay [4] it was 0.32.
The corresponding values for `CC(C)(C(=O)N1CCCCC1)c1ccc(S(=O)(=O)/C=C/C#N)cc1` are 0.51, 0.08, 0.25 and 0.51.
Consider `N#C/C=C/S(=O)(=O)c1ccc(C2(C(=O)NC3CCCCC3)CC2)cc1`, for which the Ratio was found to be 0.23 in assay [1], 0.09 in assay [2], 0.28 in assay [3] and 0.34 in assay [4].
The corresponding values for `CC(C)(C(=O)NCc1ccc(S(C)(=O)=O)cc1)c1ccc(S(=O)(=O)/C=C/C#N)cc1` are 0.78, 0.95, 0.99 and 1.09.
The corresponding values for `COc1cccc(CNC(=O)C(C)(C)c2ccc(S(=O)(=O)/C=C/C#N)cc2)c1` are 0.25, 0.03, 0.09 and 0.3.
With `CC(C)(c1ccc(S(=O)(=O)/C=C/C#N)cc1)c1nnc(C2CCCCC2)o1`, the Ratio in assay [1] is listed as 0.28; in assay [2], 0.02; in assay [3], 0.13; in assay [4] it was 0.27.
The corresponding values for `CC(C)(C(=O)NCc1ccccc1F)c1ccc(S(=O)(=O)/C=C/C#N)cc1` are 0.3, 0.03, 0.15 and 0.2.
The corresponding values for `CC(C)(C(=O)N[C@H]1CCCCNC1=O)c1ccc(S(=O)(=O)/C=C/C#N)cc1` are 0.85, 0.84, 0.82 and 0.97.
In the same order, the values of `N#C/C=C/S(=O)(=O)c1ccc(C2(C(=O)Nc3ccccc3)CCOCC2)cc1` are 0.97, 0.87, 0.85 and 0.92.
As for `CC(C)(C(=O)NCc1cccc(F)c1)c1ccc(S(=O)(=O)/C=C/C#N)cc1`, the Ratio in assay [1] stood at 0.3; in assay [2] it was 0.05; in assay [3], 0.17; in assay [4], 0.24.
In the same order, the values of `N#C/C=C/S(=O)(=O)c1ccc(C2(C(=O)NCc3ccc(F)cc3)CC2)cc1` are 0.43, 0.06, 0.34 and 0.64.
In the case of `CC(C)(c1ccc(S(=O)(=O)/C=C/C#N)cc1)c1nc2ccccc2[nH]1`, the Ratio in assay [1] is on record as 1.1; in assay [2], 1.07; in assay [3] it was 1.01; in assay [4], 1.04.
The corresponding values for `COCCOCc1ccc(NC(=O)C(C)(C)c2ccc(S(=O)(=O)/C=C/C#N)cc2)cc1` are 0.6, 0.26, 0.4 and 0.66.
In the same order, the values of `CC(C)(C(=O)NCc1ccc(S(N)(=O)=O)cc1)c1ccc(S(=O)(=O)/C=C/C#N)cc1` are 0.96, 1, 1 and 1.11.
In the case of `CC(C)(C)c1cccc(S(=O)(=O)/C=C/C#N)c1`, the Ratio in assay [1] is 0.35; in assay [2], 0.1; in assay [3] it was 0.08; in assay [4], 0.13.
In the case of `CN(Cc1ccc(F)cc1)C(=O)C(C)(C)c1ccc(S(=O)(=O)/C=C/C#N)cc1`, the Ratio is reported as 0.22 in assay [1], 0.02 in assay [2], 0.11 in assay [3] and 0.23 in assay [4].
Consider `N#C/C=C/S(=O)(=O)c1ccc(C2(C(=O)NCc3ccc(Cl)cc3)CCC2)cc1`, for which the Ratio in assay [1] was 0.3; in assay [2] it was 0.13; in assay [3], 0.21; in assay [4] it was 0.36.
In the same order, the values of `CC(C)(C(=O)NCCc1ccccc1)c1ccc(S(=O)(=O)/C=C/C#N)cc1` are 0.56, 0.1, 0.15 and 0.29.
In the same order, the values of `N#C/C=C/S(=O)(=O)c1ccc(C2(C(=O)NC3CCCCC3)CCOCC2)cc1` are 0.88, 1.12, 0.67 and 1.
For the compound `N#C/C=C/S(=O)(=O)c1ccc(C2(C(=O)Nc3ccccc3)CCC2)cc1`, the Ratio in assay [1] is 0.39; in assay [2], 0.17; in assay [3] it was 0.12; in assay [4], 0.35.
The corresponding values for `CC(C)(C(=O)NCc1ccc(-n2cccn2)cc1)c1ccc(S(=O)(=O)/C=C/C#N)cc1` are 0.84, 0.34, 0.48 and 0.49.
